Columns and labels:
[1] = Induction of H2S generation assessed as Cmax at 150 uM incubated at 22 degC and pH 1.2 by fluorescence spectrophotometry; assay type: functional
In short: (§1)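 Donor at 150 µM final, mixed with 200 µM sulfonyl-azide fluorescent probe in buffer/acetonitrile (1:9) at set pH. Cuvette held in a water bath at 22 °C or 37 °C, with fluorescence read three times at intervals. H2S was quantified from a Na2S standard curve (0–200 µM, probe 200 µM).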

[2] = Toxicity in zebra fish embryo assessed as decrease in spontaneous movement at 5 uM measured after 24 hpf by microscopic analysis; set-up: species or system Danio rerio; conditions: zebrafish
In short: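 Normal AB embryos were exposed to compound or DMF vehicle (1:1000) from 4 to 24 hpf. Ten embryos per group were chosen at random. Spontaneous movement was recorded for 5 min under a stereoscopic dissecting microscope and expressed as frequency per min. Values are mean ±SD of three independent experiments.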

[3] = Toxicity in zebra fish assessed as survival rate at 0.5 uM measured after 120 hpf by microscopic analysis; set-up: species or system Danio rerio; conditions: zebrafish
In short: (§2)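 Wild-type AB zebrafish embryos were checked at 4 hpf, and normally developed ones were used. There were 100 embryos per group, split into three replicates, one per well in 200 µL solution under sealing film. Mortality was recorded at 24–168 hpf. Vehicle control was DMF diluted 1:1000. Values are mean ±SD of three independent experiments.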

WI-38 = assay: Cytotoxicity in human W138 cells assessed as growth inhibition incubated for 24 hrs by MTT assay; assay type: cell-based; conditions: WI-38, 24 h
In short: (§3)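 Cells were grown in RPMI 1640 with 10% FBS at 37 °C and 10% CO2, seeded at 6×10^3 cells/well. Exposure was 24 h, with viability by MTT, in triplicate cultures. IC50 was reported as mean ± SD.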

H9c2 = assay: Cardioprotective activity against H2O2- induced toxicity in rat H9c2 cells assessed as increase in survival rate at 50 uM incubated for 8 hrs co-treated with 200 uM H2O2 measured after 24 hrs by MTT assay relative to control; assay type: functional
In short: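 H9c2 cardiomyocytes injured with H2O2 (50, 200 or 400 µM) for 8 h together with compound (10–100 µM). Survival rate measured against the H2O2 model group. Six independent experiments, mean ± sd.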

[4] = Induction of H2S generation assessed as Cmax at 150 uM incubated at 22 degC and pH 8 by fluorescence spectrophotometry; assay type: functional; in short: as §1
[5] = Induction of H2S generation assessed as Cmax at 150 uM incubated at 37 degC and pH 1.2 by fluorescence spectrophotometry; assay type: functional; in short: as §1
[6] = Induction of H2S generation assessed as Cmax at 150 uM incubated at 37 degC and pH 5 by fluorescence spectrophotometry; assay type: functional; in short: as §1
[7] = Toxicity in zebra fish assessed as decrease in survival rate at <=20 uM measured after 120 hpf by microscopic analysis relative control; set-up: species or system Danio rerio; conditions: zebrafish; in short: as §2
[8] = Induction of H2S generation assessed as Cmax at 150 uM incubated at 22 degC and pH 5 by fluorescence spectrophotometry; assay type: functional; in short: as §1
[9] = Toxicity in Wistar rat assessed as damaged glomeruli, marked gaps and swollen proximal convoluted tubules at 0.01 mmol/kg, ip administered for 14 days; assay type: organism-based; conditions: in vivo, 336 h, time 14 day
In short: (§4)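 Wistar rats (6/group) dosed ip daily for 14 days with compound in 10% DMSO; vehicle controls received 10% DMSO. Liver, kidney and spleen were fixed in 4% glutaraldehyde, sectioned, H-E stained and examined microscopically.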

[10] = Induction of H2S generation assessed as half life at 150 uM incubated at 22 degC and pH 1.2 by fluorescence spectrophotometry; assay type: functional; in short: as §1
MCF7 = assay: Cytotoxicity in human MCF-7 cells assessed as growth inhibition incubated for 24 hrs by MTT assay; assay type: functional, cell-based; conditions: MCF7, 24 h; in short: as §3
[11] = Cytotoxicity against mouse RAW264.7 cells assessed as cell viability at 20 to 100 microM after 24 hrs by MTT assay; assay type: cell-based; conditions: dose 20-100 µM, read-out: Activity
In short: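 RAW264.7 macrophages in high-glucose DMEM with 10% heat-inactivated FBS, 37 °C, 5% CO2. LPS 1 µg/mL with or without compound (20 and 100 µM) for 24 h. Then MTT 4 h, formazan dissolved in DMSO, A570, expressed as % of control.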

[12] = Toxicity in zebra fish assessed as hatching rate at 0.5 uM measured after 120 hpf by microscopic analysis; set-up: species or system Danio rerio; conditions: zebrafish
HepG2 = assay: Cytotoxicity in human HePG2 cells assessed as growth inhibition incubated for 24 hrs by MTT assay; assay type: functional, cell-based; conditions: HepG2, 24 h; in short: as §3
[13] = Toxicity in Wistar rat assessed as congested central venous and hepatic sinuses and swollen hepatocytes at 0.01 mmol/kg, ip administered for 14 days; assay type: organism-based; conditions: in vivo, 336 h, time 14 day; in short: as §4
[14] = Induction of H2S generation assessed as half life at 150 uM incubated at 22 degC and pH 5 by fluorescence spectrophotometry; assay type: functional; in short: as §1
[15] = Induction of H2S generation assessed as Cmax Induction of H2S generation assessed as Cmax at 150 uM incubated at 37 degC and pH 7.4 by fluorescence spectrophotometry; assay type: functional; in short: as §1
[16] = Induction of H2S generation assessed as Cmax at 150 uM incubated at 22 degC and pH 7.4 by fluorescence spectrophotometry; assay type: functional; in short: as §1
[17] = Toxicity in Wistar rat assessed as effect on hemoglobin level at 0.01 mmol/kg, ip, administered daily for 14 days (reference value: 98 g/l); conditions: in vivo, 336 h, time 14 day
[18] = Induction of H2S generation assessed as half life at 150 uM incubated at 37 degC and pH 5 by fluorescence spectrophotometry; assay type: functional; in short: as §1
[19] = Induction of H2S generation assessed as half life at 150 uM incubated at 37 degC and pH 8 by fluorescence spectrophotometry; assay type: functional; in short: as §1
[20] = Induction of H2S generation assessed as half life at 150 uM incubated at 22 degC and pH 7.4 by fluorescence spectrophotometry; assay type: functional; in short: as §1
[21] = Drug metabolism in Wistar rat liver homogenate assessed as metabolite 3b retention time incubated for 36 hrs by LC-MS analysis; assay type: ADME, tissue-based; conditions: tissue homogenate
[22] = Toxicity in Wistar rat assessed as effect on WBC level at 0.01 mmol/kg, ip, administered daily for 14 days (reference value: 5.82 10^9/L); conditions: in vivo, 336 h, time 14 day
[23] = Acute toxicity in juvenile zebrafish assessed as decrease in locomotor activity measured as swimming distance at 10 uM measured at 144 hpf; set-up: species or system Danio rerio; conditions: in vivo, dose […]
In short: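 Wild-type AB zebrafish bred at 28 °C on a 14 h/10 h light cycle; normally developing embryos were selected at 4 hpf. Total swimming distance of juveniles was recorded over 5 min under visible light. DMF (1:1000) was the vehicle control, n = 100, three independent experiments, mean ± SD.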

HeLa = assay: Cytotoxicity in human HeLa cells assessed as growth inhibition incubated for 24 hrs by MTT assay; assay type: functional, cell-based; in short: as §3
[24] = Toxicity in Wistar rat assessed as effect on RBC level at 0.01 mmol/kg, ip, administered daily for 14 days (reference value: […]); conditions: in vivo, 336 h, time 14 day
[25] = Retention time of compound in serum by LC-MS analysis; assay type: physicochemical, cell-free
In short: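 Compound incubated in PBS pH 7.4 or in serum, sampled every 12 h over 36 h, and analysed by LC-MS for parent and product peaks.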

Row | Structure (SMILES) | Cmax [1] | Activity [2] | Activity [3] | IC50 (WI-38) | Activity (H9c2) | Cmax [4] | Cmax [5] | Cmax [6] | Activity [7] | Cmax [8] | Activity [9] | T1/2 [10] | IC50 (MCF7) | viability at 24 h [11] | Activity [12] | IC50 (HepG2) | Activity [13] | T1/2 [14] | Cmax [15] | Cmax [16] | also measured
1 | O=C([O-])[C@H](Cc1cc2ccccc2[nH]1)NP([O-])(=S)c1ccccc1.[Li+].[Li+] (stereo not given in full) | 118 µM | Toxic | Non-Toxic | 724 µM | 30.1% | 118 µM | 124 µM | 124 µM | 50% | 117 µM | Toxic | 2.97 min | 838 µM | 70% | Non-Toxic | 315 µM | Toxic | 3.53 min | 124 µM | 117 µM | Activity [17]: 168 g/L; T1/2 [18]: 2.9 min; T1/2 [19]: 7.85 min; T1/2 [20]: 6.97 min; Retention_time [21]: 7.9 min; Activity [22]: 4.01 10^9/L; Activity [23]: 216 mm; IC50 (HeLa): 712 µM; Activity [24]: 5.98 10^12/L; Retention_time [25]: 8.06 min
2 | S=P1(c2ccccc2)NCCCO1 (stereo not given) | 25 µM | Toxic | Non-Toxic | 720 µM | 13.9% | 25.6 µM | 34.8 µM | 35.8 µM | 50% | 24.9 µM | Toxic | 35 min | 752 µM | 70% | Non-Toxic | 629 µM | Toxic | 34.1 min | 26.5 µM | 25.1 µM | Activity [17]: 190 g/L; T1/2 [18]: 36.6 min; T1/2 [19]: 34.9 min; T1/2 [20]: 36.8 min; Retention_time [21]: 8.63 min; Activity [22]: 3.23 10^9/L; Activity [23]: 257 mm; IC50 (HeLa): 826 µM; Activity [24]: 8.42 10^12/L; Retention_time [25]: 9.647 min

Reference: ChEMBL document CHEMBL4665656, “Toxicity, bioactivity, release of HS in vivo and pharmaco-kinetics of HS-donors with thiophosphamide structure” (Eur J Med Chem, 2019)
